Source: ChEMBL document CHEMBL1134845, “Syntheses and biological activities of a novel group of steroidal derived inhibitors for human Cdc25A protein phosphatase” (J Med Chem, 2001)
Each block holds one molecule with its values, some of them ahead of it.

Experiments:
[1] = biological target: T1, M-phase inducer phosphatase 1 (Homo sapiens, UniProt P30304); assay: Inhibitory activity tested against cell division cycle 25A (assay using p-nitrophenyl phosphate (pNPP) as substrate)
T1 sequence (P30304 whole entry): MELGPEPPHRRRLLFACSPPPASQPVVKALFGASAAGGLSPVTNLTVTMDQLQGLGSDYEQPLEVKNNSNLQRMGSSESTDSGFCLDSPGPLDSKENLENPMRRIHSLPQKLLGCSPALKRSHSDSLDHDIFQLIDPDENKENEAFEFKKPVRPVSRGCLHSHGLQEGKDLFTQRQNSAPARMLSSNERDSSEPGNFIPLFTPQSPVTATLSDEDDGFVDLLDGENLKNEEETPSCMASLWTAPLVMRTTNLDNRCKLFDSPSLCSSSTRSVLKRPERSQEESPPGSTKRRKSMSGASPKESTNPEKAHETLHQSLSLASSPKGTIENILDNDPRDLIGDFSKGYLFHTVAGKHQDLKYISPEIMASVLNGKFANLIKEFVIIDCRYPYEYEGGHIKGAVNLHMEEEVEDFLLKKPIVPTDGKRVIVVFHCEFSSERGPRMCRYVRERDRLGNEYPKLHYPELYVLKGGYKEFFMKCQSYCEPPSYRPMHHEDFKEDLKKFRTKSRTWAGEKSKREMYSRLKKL

[2] = test system: 786-0; assay: Growth inhibitory activity was determined against 786-0 cancer cell line of renal cancer; format: functional; details: Homo sapiens
Procedure, shortened: (§1)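 NCI 60 human tumour cell line screen run at the National Cancer Institute. Cell growth and viability read with the protein stain sulforhodamine B, which binds basic amino acids of cells left attached after washing. […] MG MID is the mean GI50 calculated over all panels.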

[3] = test system: A549; assay: Inhibitory activity against A549 human adenocarcinoma; format: functional, cell-based
Procedure, shortened: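 Soft agar clonogenic assay of anchorage-independent growth, using HT-29 colon and A549 lung adenocarcinoma cells. The value is the compound concentration that cut colony number to 50% of control.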

[4] = test system: A549; assay: Growth inhibitory activity was determined against A549/ATCC cancer cell line of non-small cell lung cancer; format: functional, Homo sapiens
Procedure, shortened: as §1

[5] = test system: COLO 205; assay: Growth inhibitory activity was determined against COLO 205 cancer cell line colon cancer; format: functional, Homo sapiens
Procedure, shortened: as §1

[6] = biological target: T1, M-phase inducer phosphatase 1; assay: Inhibitory activity tested against cell division cycle 25A (assay using fluorescein diphosphate (FDP) as substrate)
Procedure, shortened: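 Recombinant human GST-Cdc25A fusion protein, each batch calibrated so that FDP was dephosphorylated linearly over 20 min. Fluorescein diphosphate was the substrate. Reactions ran 15 min at 25 °C in the dark and were stopped with sodium orthovanadate. IC50 came from at least two independent runs, each in triplicate.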

[7] = biological target: T1, M-phase inducer phosphatase 1; assay: Inhibitory activity tested against cell division cycle 25A (assay using p-nitro phenyl phosphate (pNPP) as substrate)
[8] = test system: HT-29; assay: Growth inhibitory activity was determined against HT-29 cancer cell line colon cancer; format: functional, Homo sapiens
Procedure, shortened: as §1

[9] = test system: LOX IMVI; assay: Growth inhibitory activity was determined against LOX IMVI cancer cell line of melanoma; format: functional, Homo sapiens
Procedure, shortened: as §1

[10] = test system: NCI-H23; assay: Growth inhibitory activity was determined against NCI-H23 cancer cell line of non-small cell lung cancer; format: functional, Homo sapiens
Procedure, shortened: as §1

[11] = test system: NCI-H522; assay: Growth inhibitory activity was determined against NCI-H522 cancer cell line of non-small cell lung cancer; format: functional; details: Homo sapiens
Procedure, shortened: as §1

[12] = test system: NCI/ADR-RES; assay: Growth inhibitory activity was determined against NCI/ADR-RES cancer cell line of Breast cancer; format: functional, Homo sapiens
Procedure, shortened: as §1

[13] = test system: OVCAR-8; assay: Growth inhibitory activity was determined against OVCAR-8 cancer cell line of Ovarian cancer; format: functional; details: Homo sapiens
Procedure, shortened: as §1

[14] = test system: SN12C; assay: Growth inhibitory activity was determined against SN12C cancer cell line of renal cancer; format: functional; details: Homo sapiens
Procedure, shortened: as §1

[15] = test system: SF-539; assay: Growth inhibitory activity was determined against SF-539 cancer cell line of CNS cancer; format: functional; details: Homo sapiens
Procedure, shortened: as §1

[16] = test system: SF-268; assay: Growth inhibitory activity was determined against SF-268 cancer cell line of CNS cancer; format: functional; details: Homo sapiens
Procedure, shortened: as §1

[17] = test system: SK-MEL-5; assay: Growth inhibitory activity was determined against SK-MEL-5 cancer cell line of melanoma; format: functional, Homo sapiens
Procedure, shortened: as §1

[18] = test system: UO-31; assay: Growth inhibitory activity was determined against UO-31 cancer cell line of renal cancer; format: functional; details: Homo sapiens
Procedure, shortened: as §1

[19] = test system: U-251; assay: Growth inhibitory activity was determined against U-251 cancer cell line of CNS cancer; format: functional; details: Homo sapiens
Procedure, shortened: as §1

[20] = test system: PC-3; assay: Growth inhibitory activity was determined against PC-3 cancer cell line of Prostate cancer; format: functional; details: Homo sapiens
Procedure, shortened: as §1

[21] = test system: T47D; assay: Growth inhibitory activity was determined against T-47D cancer cell line of Breast cancer; format: functional, Homo sapiens
Procedure, shortened: as §1

[22] = test system: OVCAR-3; assay: Growth inhibitory activity was determined against OVCAR-3 cancer cell line of Ovarian cancer; format: functional; details: Homo sapiens
Procedure, shortened: as §1

[23] = test system: BT-549 (Homo sapiens); assay: Growth inhibitory activity was determined against BT-549 cancer cell line of Breast cancer
[24] = biological target: T2, Receptor-type tyrosine-protein phosphatase C (Homo sapiens, UniProt P08575); assay: Inhibitory activity tested against Human CD45 Phosphatase (assay using p-nitrophenyl phosphate (pNPP) as substrate)
T2 sequence (P08575 whole entry): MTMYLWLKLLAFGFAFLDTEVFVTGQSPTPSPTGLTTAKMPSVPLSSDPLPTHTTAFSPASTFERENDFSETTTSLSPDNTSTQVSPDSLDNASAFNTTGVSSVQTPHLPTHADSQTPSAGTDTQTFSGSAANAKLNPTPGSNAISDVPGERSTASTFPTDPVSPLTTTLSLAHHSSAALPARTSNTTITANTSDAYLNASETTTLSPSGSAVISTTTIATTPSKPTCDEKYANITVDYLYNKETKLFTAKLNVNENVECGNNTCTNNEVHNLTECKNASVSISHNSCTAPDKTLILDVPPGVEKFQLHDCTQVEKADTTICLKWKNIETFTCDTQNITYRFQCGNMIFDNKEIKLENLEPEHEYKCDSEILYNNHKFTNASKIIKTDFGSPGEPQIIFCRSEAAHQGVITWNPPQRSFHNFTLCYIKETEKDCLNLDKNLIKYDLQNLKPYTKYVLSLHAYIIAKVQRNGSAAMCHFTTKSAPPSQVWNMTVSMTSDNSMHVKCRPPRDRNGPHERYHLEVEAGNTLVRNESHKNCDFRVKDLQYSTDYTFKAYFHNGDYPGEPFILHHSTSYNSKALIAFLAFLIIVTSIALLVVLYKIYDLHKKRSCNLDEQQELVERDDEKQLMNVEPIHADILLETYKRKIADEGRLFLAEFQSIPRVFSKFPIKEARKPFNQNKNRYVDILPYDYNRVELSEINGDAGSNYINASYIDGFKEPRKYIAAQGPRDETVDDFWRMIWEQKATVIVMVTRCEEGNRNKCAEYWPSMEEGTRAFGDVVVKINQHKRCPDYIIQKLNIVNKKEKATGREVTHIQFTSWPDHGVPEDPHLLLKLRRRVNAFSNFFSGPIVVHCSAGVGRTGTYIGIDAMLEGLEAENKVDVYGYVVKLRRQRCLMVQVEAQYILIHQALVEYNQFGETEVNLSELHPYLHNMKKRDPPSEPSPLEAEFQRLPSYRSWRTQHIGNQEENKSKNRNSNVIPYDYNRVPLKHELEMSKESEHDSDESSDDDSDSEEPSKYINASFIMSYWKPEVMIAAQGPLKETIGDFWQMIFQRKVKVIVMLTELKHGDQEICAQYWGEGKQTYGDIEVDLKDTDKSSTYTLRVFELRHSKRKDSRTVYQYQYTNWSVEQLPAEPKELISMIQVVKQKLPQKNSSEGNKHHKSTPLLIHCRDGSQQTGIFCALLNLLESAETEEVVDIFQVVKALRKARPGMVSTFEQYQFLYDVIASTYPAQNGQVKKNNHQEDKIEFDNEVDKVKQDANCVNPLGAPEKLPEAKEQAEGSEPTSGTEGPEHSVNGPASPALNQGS

[25] = test system: HCC 2998; assay: Growth inhibitory activity was determined against HCC2998 cancer cell line colon cancer; format: functional, Homo sapiens
Procedure, shortened: as §1

[26] = test system: PC-3; assay: Growth inhibitory activity PC-3 cancer cell line of Prostate cancer; format: functional; details: Homo sapiens
Procedure, shortened: as §1

[27] = biological target: Receptor-type tyrosine-protein phosphatase C, CD45 (Homo sapiens) (UniProt P08575); assay: Inhibitory activity tested against human CD45 (receptor-type tyrosine-protein phosphatase C)
[28] = substrate: C=C(CCCCC#N)[C@H]1CC[C@]2(C)[C@@H]([C@H](C)CCCC(C)C)CC[C@H]2[C@@H]1CC(=O)O; details: 1.25 uM
[29] = substrate: C=C(CCCCC#N)[C@H]1CC[C@]2(C)[C@@H]([C@H](C)CCCC(C)C)CC[C@H]2[C@@H]1CC(=O)O; details: 5 uM
[30] = substrate: C=C(CCCCC#N)[C@H]1CC[C@]2(C)[C@@H]([C@H](C)CCCC(C)C)CC[C@H]2[C@@H]1CC(=O)O
[31] = substrate: C=C(CCCCC#N)[C@H]1CC[C@]2(C)[C@@H]([C@H](C)CCCC(C)C)CC[C@H]2[C@@H]1CC(=O)O; remark: listed apart in the source
[32] = substrate: C=C(CCCCC#N)[C@H]1CC[C@]2(C)[C@@H]([C@H](C)CCCC(C)C)CC[C@H]2[C@@H]1CC(=O)O; remark: listed apart in the source
[33] = substrate: C=C(CCCCC#N)[C@H]1CC[C@]2(C)[C@@H]([C@H](C)CCCC(C)C)CC[C@H]2[C@@H]1CC(=O)O; details: 0.625 uM
[34] = substrate: C=C(CCCCC#N)[C@H]1CC[C@]2(C)[C@@H]([C@H](C)CCCC(C)C)CC[C@H]2[C@@H]1CC(=O)O; remark: listed apart in the source
[35] = substrate: C=C(CCCCC#N)[C@H]1CC[C@]2(C)[C@@H]([C@H](C)CCCC(C)C)CC[C@H]2[C@@H]1CC(=O)O; details: 2.5 uM

Molecule: CC1=CC[C@H]2C(C)(C)CCC[C@]2(C)[C@H]1C(C)[C@H](OS(=O)(=O)O)[C@H](C)CCCc1ccoc1 (stereo partly drawn)
IC50 [1]: 7.8 µM

B1: M-phase inducer phosphatase 1 (Homo sapiens), P30304 (protein)
chain: MELGPEPPHRRRLLFACSPPPASQPVVKALFGASAAGGLSPVTNLTVTMDQLQGLGSDYEQPLEVKNNSNLQRMGSSESTDSGFCLDSPGPLDSKENLENPMRRIHSLPQKLLGCSPALKRSHSDSLDHDIFQLIDPDENKENEAFEFKKPVRPVSRGCLHSHGLQEGKDLFTQRQNSAPARMLSSNERDSSEPGNFIPLFTPQSPVTATLSDEDDGFVDLLDGENLKNEEETPSCMASLWTAPLVMRTTNLDNRCKLFDSPSLCSSSTRSVLKRPERSQEESPPGSTKRRKSMSGASPKESTNPEKAHETLHQSLSLASSPKGTIENILDNDPRDLIGDFSKGYLFHTVAGKHQDLKYISPEIMASVLNGKFANLIKEFVIIDCRYPYEYEGGHIKGAVNLHMEEEVEDFLLKKPIVPTDGKRVIVVFHCEFSSERGPRMCRYVRERDRLGNEYPKLHYPELYVLKGGYKEFFMKCQSYCEPPSYRPMHHEDFKEDLKKFRTKSRTWAGEKSKREMYSRLKKL
Vmax [28]: 4260
Vmax [29]: 632
Km [30]: 32.3 µM
Km [31]: 33.6 µM
Km [32]: 23.1 µM
Vmax [33]: 4610
Km [34]: 37.4 µM
Vmax [35]: 3070

The next lines start with results.

GI50 [2]: 7.54 µM
IC50 [3]: 7.2 µM
GI50 ([4]; Homo sapiens, A549): 15 µM
GI50 ([5]; Homo sapiens, COLO 205): 8.49 µM
IC50 [6]: 29 µM
IC50 [7]: > 100 µM
GI50 ([8]; Homo sapiens, HT-29): 4.85 µM
GI50 ([10]; Homo sapiens, NCI-H23): 14.8 µM
GI50 [11]: 0.89 µM
GI50 [13]: 8.72 µM
GI50 ([17]; Homo sapiens, SK-MEL-5): 4.57 µM
GI50 [19]: 9.49 µM
GI50 [20]: 9.73 µM
GI50 ([21]; Homo sapiens, T47D): 8.35 µM
GI50 [22]: 13.3 µM
GI50 ([23]; Homo sapiens, BT-549): > 25 µM
IC50 [24]: > 100 µM
Molecule: CC(C)CCCC(C)[C@H]1CC[C@H]2[C@@H]3CC(=O)O[C@](C)(CC/C=C\C#N)[C@H]3CC[C@]12C (stereo partly drawn)
GI50 ([9]; Homo sapiens, LOX IMVI): 5.15 µM
GI50 ([12]; Homo sapiens, NCI/ADR-RES): > 25 µM
GI50 [14]: 5.08 µM
GI50 [15]: > 25 µM
GI50 [16]: 3.19 µM
GI50 [18]: 0.39 µM

GI50 [2]: 7.18 µM
GI50 [4]: 4.35 µM
GI50 [5]: 5.55 µM
IC50 [6]: 1.9 µM
GI50 [8]: 5.18 µM
GI50 [25]: 4.77 µM
GI50 [10]: 5.85 µM
GI50 [13]: 8.02 µM
GI50 [26]: 6.88 µM
GI50 [17]: 7.71 µM
GI50 [19]: 4.35 µM
GI50 [21]: 9.27 µM
GI50 [22]: 5.19 µM
GI50 [23]: 6.2 µM
IC50 [27]: 8.6 µM
IC50 [24]: 8.6 µM
Molecule: CC(C)CCCC(C)[C@H]1CC[C@H]2[C@H](CC(=O)O)[C@@H](C(C)CCCCC#N)CC[C@]12C (stereo in doubt; 22)
GI50 [9]: 4.69 µM
GI50 [12]: 8.2 µM
GI50 [14]: 6.46 µM
GI50 [15]: 5.01 µM
GI50 [18]: 8.74 µM
